# Most compounds without a hit are left out; they make up all but 9.6% or so of the library.
# MT stabilizer = stabilizes microtubules in HeLa cells; HeLa tubulin immunostaining HCS, 24 h; share of cells brighter than vehicle mean+2SD; % tubulin-high responders, % at 10 µM; actives 0.83% (n = 200,000); AID 2205;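 active = plate Z-score above 3 for both tubulin-high and condensed-nucleus cell shares, with cell loss under 80%, at 10 µM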;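 also: anti alpha tubulin signal scored within the nucleus-defined area of each cell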
# APP 5UTR inh = APP translation inhibition | SH-SY5Y APP 5'UTR-luciferase reporter, luminescence | inhibition, % at 2 µM | actives 0.82% (n = 190,000);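 active = inhibition above a set limit, derived from the sample mean plus 3 SD, cut at about 45% in these data; inconclusive = one replicate passes the limit while the other fails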
# Ba/F3 V617F tox = lowers viability of Ba/F3 cells expressing EpoR and JAK2V617F. ATP luminescence. inhibition, % at 5.6 µM. actives 1.1% (n = 220,000). AID 1446;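 active = inhibition above the campaign mean plus 3 SD over all tested compounds, cut at about 24% in these data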;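 also: cytokine-independent growth of Ba/F3 cells driven by EpoR plus mutant JAK2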
# L major viab = reduces viability of Leishmania major promastigotes. resazurin fluorescence viability. inhibition, % at 10 µM. actives 9% (n = 200,000); in the data active = inhibition above about 50%;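 also: promastigotes grown with compound for 44 hours at 28 °C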
# bCat nuc transl = alters nuclear translocation of beta-catenin in HeLa cells; immunofluorescence imaging; nuclear translocation activity, % at 5 µM; actives 0.3% (n = 190,000); AID 1665;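 active = nuclear translocation activity above 50% at 5 µM, with a well cell count of 50 or more; inconclusive = wells under 50 cells across six images, flagged as toxic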;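 also: per-cell ratio of nuclear to cytoplasmic median beta-catenin stain intensity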
#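 Assay system: human HeLa cells, native beta-catenin; doses: 5 µM primary, 0.02–20 µM confirmation; incubation: compound treatment 24 h, 37°C, 5% CO2; technique: fluorescence imaging of beta-catenin antibody stain plus DAPI; measure: % activation, nuclear-to-cytoplasmic median beta-catenin signal ratio per cell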
# BaF3 tox = reduces parental Ba/F3 cell viability, JAK2V617F counter-screen; CellTiter-Glo ATP luminescence; inhibition, % at 5.6 µM; actives 1.1% (n = 220,000); AID 1486;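 active = inhibition above a per-campaign cutoff, the mean inhibition of all tested compounds plus 3 SD, cut at about 27% in these data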
# A number is an active result; 0 = inactive; ? = inconclusive; - = not tested or not shown.
SMILES,MT stabilizer,APP 5UTR inh,Ba/F3 V617F tox,L major viab,bCat nuc transl,BaF3 tox
O=C1NCCN(Cc2ccoc2)C1CC(=O)N(Cc1ccccc1)CC1CCC1 (centres undefined),0,0,0,0,0,0
O=C(O)C1CC=CCC1C(=O)NCCCCc1ccccc1 (centres undefined),0,0,0,0,0,0
Cc1ccccc1Cn1cnc2c(cnn2C(C)(C)C)c1=O,0,0,0,59.0,0,0
COc1ccccc1N1CCN(C2CCN(S(=O)(=O)c3ccc(NC(C)=O)cc3)CC2)CC1,0,0,0,0,0,0
Cc1cc(CN2CCOCC2)c(O)c(C2(C)CCCCC2)c1,0,0,0,56,0,0
C(=N\NC1=Nc2cccc3cccc1c23)/c1ccccn1,0,0,0,100,0,0
COc1cccc(CNC(=O)C(c2ccc(Cl)cc2)C(C)C)c1 (centres undefined),0,0,0,57.1,-,0
O=[N+]([O-])c1nn(-c2ccc3c(c2)OCCO3)n(O)c1=Nc1ccc(Cl)cc1,0,0,0,77,0,0
Brc1ccc2c(c1)C(c1ccc(N3CCOCC3)cc1)=NNC(c1cccs1)=N2,0,0,0,78,0,0
O=C(/C=C/c1ccc(F)cc1)N1CC[C@@]2(O)CCCC[C@H]2C1,-,-,0,-,0,0
Cc1nn(-c2ccccn2)c2nc(-c3cccs3)cc(C(=O)N3CCOCC3)c12,0,0,0,84,0,0
COc1ccc(-n2c(COc3cccc4ccccc34)nnc2SC(C)C(=O)O)cc1 (centres undefined),0,0,0,0,0,0
Cc1cc(C)c(C)c(S(=O)(=O)NCc2ccc(C(=O)N3CCCCC3)cc2)c1C,0,0,0,0,0,0
CCOc1cc(CNCCCN2CCOCC2)cc(Br)c1OCc1ccccc1Cl,0,0,0,101,0,0
COCCNCCCCOc1ccc(C)cc1[N+](=O)[O-],0,0,0,74.2,0,0
Cc1ccc(OCC(=O)Nc2ccc([N+](=O)[O-])cc2)cc1,0,0,0,0,0,0
O=[N+]([O-])c1ccc(CN2CCOCCOCCN(Cc3ccc([N+](=O)[O-])cc3)CCOCC2)cc1,0,0,0,80,0,0
CC(C)CC(=O)Nc1ccccc1-c1nnn(CC(=O)N2CCOCC2)n1,0,0,0,0,0,0
COc1cc(-c2nnc(SCc3c(F)cccc3Cl)o2)cc(OC)c1OC,0,0,0,82,0,0
OC1(c2cccnc2)CCN(Cc2nnnn2Cc2ccccc2)CC1,0,0,0,0,0,0
Cc1ccc(/C=C/C(O)=C2/C(=O)N(C)C3(C)CC2c2ccccc2O3)cc1 (centres undefined),0,0,0,79,0,0
Cc1nc(C(=O)NNC(=O)c2ccc(Cl)cc2)c(C(F)(F)F)o1,-,-,0,-,0,31.0
COc1cc(SC)ccc1C(=O)Nc1ccc(Br)cn1,-,-,0,-,0,0
COc1ccc(NS(=O)(=O)c2cc(NC(=O)c3cnccn3)ccc2OC)cc1Br,0,0,0,95,0,0
COc1ccc(OCCCC(=O)Nc2cccc(SC)c2)cc1,0,0,0,0,0,0
SMILES,MT stabilizer,APP 5UTR inh,Ba/F3 V617F tox,L major viab,bCat nuc transl,BaF3 tox
O=C(O)Cc1ccc(O)c(F)c1,0,0,0,0,-,0
Cc1cccc(NC(=O)C2(c3ccccc3)CC2(Cl)Cl)c1 (centres undefined),0,0,0,0,0,0
O=C(/C=C/c1ccc(Cl)c([N+](=O)[O-])c1)Nc1ccc(N2CCCC2)c(Cl)c1,0,0,0,78.6,0,0
Cc1ccc(S(=O)(=O)N2CCc3ccccc3C2CN2C(=O)c3ccccc3C2=O)cc1 (centres undefined),0,0,0,0,0,0
Cc1ccc(C)c(NC(=O)c2ccccc2C(=O)c2ccccc2)c1,0,0,0,0,0,0
Cn1cc(CN2C[C@H]3CC[C@H]2C3)c(-c2ccccc2F)n1,0,0,55,0,0,31
CCOC(=O)c1[nH]c2ccc(OC)cc2c1NS(=O)(=O)c1ccc(OC)cc1OC,0,0,0,0,0,0
OCC1(Cc2ccccc2)CCN(Cc2cccc(F)c2F)CC1,0,0,0,0,0,0
O=S(=O)(c1ccccc1Br)N1CCC(O)(c2cccnc2)CC1,0,0,0,0,0,0

# High-throughput results (PubChem)
